MEKK3 PB1 HTS – modulators of MEKK3-MEK5 PB1 binding, primary screen, biochemical, wildtype MEKK3, multiplex bead flow cytometry, Alexa488-MEK5; Mitogen-activated protein kinase kinase kinase 3 (Homo sapiens), Q99759; bead-based flow cytometry, Alexa488-MEK5 binding to MEKK3; actives lie on both sides; 0 = blocked by unlabeled MEK5, 100 = vehicle; hit rate 1.4% among 290,000; binding response (% of control), % at 10 µM;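 active = binding response more than 3 SD above or below the average of its plate-row segment, actives on both sides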;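 also: Alexa488 bead fluorescence after subtracting the streptavidin-only scavenger bead signal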
Target sequence (Q99759 whole entry, looked up): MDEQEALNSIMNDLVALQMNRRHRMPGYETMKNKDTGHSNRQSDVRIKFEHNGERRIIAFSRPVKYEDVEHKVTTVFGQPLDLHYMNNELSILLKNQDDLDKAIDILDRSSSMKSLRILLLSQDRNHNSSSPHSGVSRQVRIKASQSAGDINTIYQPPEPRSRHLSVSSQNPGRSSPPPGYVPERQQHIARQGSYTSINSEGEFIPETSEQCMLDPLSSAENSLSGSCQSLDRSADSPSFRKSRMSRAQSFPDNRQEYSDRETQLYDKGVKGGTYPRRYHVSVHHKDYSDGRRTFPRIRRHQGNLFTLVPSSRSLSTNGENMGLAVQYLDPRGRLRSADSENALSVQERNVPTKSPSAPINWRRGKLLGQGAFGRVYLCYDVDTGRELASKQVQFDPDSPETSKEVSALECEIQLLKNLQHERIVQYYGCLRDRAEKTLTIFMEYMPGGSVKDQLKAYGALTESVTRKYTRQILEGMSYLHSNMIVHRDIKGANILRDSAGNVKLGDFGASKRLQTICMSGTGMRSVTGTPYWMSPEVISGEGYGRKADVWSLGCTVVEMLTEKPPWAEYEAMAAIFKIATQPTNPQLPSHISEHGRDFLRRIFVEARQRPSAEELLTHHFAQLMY
NS3 helicase inh – inhibitors of HCV NS3 helicase, primary screen, biochemical, Cy5 molecular beacon fluorescence; NS3 helicase DNA unwinding; inhibition, % at 10.9 µM; hit rate 0.56% among 290,000; AID 1800, 2009;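 active = inhibition above the mean of all tested compounds plus 3 SD, set per campaign, cut at about 35% in these data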;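 also: 0% = DMSO wells and 100% = thioflavine S control wells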
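System: Hepatitis C virus NS3 helicase domain fragment enzyme | Reagent: Annealed dual-labelled DNA beacon duplex, ATP-started | Compound dosing: 10.9 µM single point, 0.8% DMSO | Incubation: 1 h reaction at 25 °C, ATP-initiated | Technique: Cy5 fluorescence | Evaluation: Percent inhibition from t60/t0 fluorescence ratio | Benchmarks: Low DMSO, high thioflavine S at 110 µM | Replication: Singlicate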
MEKK2 mut-MEK5 – MEK5 binding signal on mutant MEKK2 PB1, primary screen, biochemical, multiplex bead flow cytometry, Alexa488-MEK5; percent response, % at 10 µM; Alexa488-MEK5 binding to MEKK2 mutant; hit rate 0.35% among 290,000; in the data active = percent response above about 24%, passing the limit was not always enough
T cruzi inh – inhibitors of intracellular T. cruzi growth, primary screen, luminescence, NIH3T3 host cells | T. cruzi beta-gal in NIH3T3, 90 h | AID 1885, 2009 | hit rate 1.4% among 300,000 | inhibition, % (concentration not given with the values);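 active = mean inhibition across valid replicates above about 55%, limit read from the data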;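 also: signal also drops with host cell toxicity which is not excluded here; 0% = plate median of DMSO wells and 100% = zero luminescence signal; higher percent means less beta-gal luminescence so fewer parasites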
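System – NIH/3T3 host cells with β-galactosidase reporter T. cruzi · Doses – single 50 nL compound addition per well in DMSO · Reagent – 5000 T. cruzi trypomastigotes/well · Medium – Low-serum DMEM with 2% FBS · Timing – ≥90 h infection period, 3 h prior cell attachment · Evaluation – parasite load inhibition, % · Technique – GalScreen luminescence, 60 min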
FID counter – compounds displacing fluorescent DNA intercalator, primary screen, artefact control for HCV NS3 helicase inhibitor project, biochemical, FID fluorescence. DNA fluorescent intercalator displacement. inhibition, % at 7.9 µM. hit rate 0.17% among 290,000; in the data active = inhibition above about 37%;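 also: 0% = vehicle and 100% = reference compound; higher means more ethidium bromide displaced from hairpin DNA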
MEKK2 WT-MEK5 – modulators of MEK5 binding to wildtype MEKK2, primary screen, biochemical, multiplex bead flow cytometry, Alexa488-MEK5; hit rate 1.1% among 290,000; Mitogen-activated protein kinase kinase kinase 2 (Homo sapiens), Q9Y2U5; binding response (% of control), % at 10 µM; AID 1531, 2009; Alexa488-MEK5 binding to MEKK2 WT; actives lie on both sides; in the data active = binding response below about 67% or above about 130%
MEKK2wt confirm – modulators of MEK5 binding to wildtype MEKK2, confirmation, biochemical, single concentration, multiplex bead flow cytometry | shares compounds with MEKK3 PB1 HTS | Alexa488-MEK5 binding to MEKK2 WT; actives lie on both sides | binding response (% of control), % at 10 µM | hit rate 2.4% among 5,900; in the data active = binding response below about 16% or above about 210%; inactive = in between
MEKK2mut-MEK5 – mutant MEKK2 PB1-MEK5 binding signal retest – biochemical, single concentration, multiplex bead flow cytometry, confirmation. shares compounds with MEKK3 PB1 HTS. Alexa488-MEK5 binding to MEKK2 mutant. hit rate 2% among 5,900. percent response, % at 10 µM; in the data active = percent response mostly above about 71%, no sharp cut-off; inactive = mostly below about 38%;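 also: higher means compound restores mutant binding toward wildtype level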
MEKK3 confirm – MEKK3 wild-type PB1 binding to MEK5, inhibitors, confirmation, biochemical, bead multiplex flow cytometry, single concentration, wildtype; shares compounds with MEKK3 PB1 HTS; Alexa488-MEK5 binding to MEKK3; stronger effect = lower value; binding response (% of control), % at 10 µM; hit rate 1.8% among 5,900;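 active = binding response below 72% of control, or above a set upper limit, though filed actives all read lower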;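 also: 100% = DMSO only wells and 0% = binding blocked by excess unlabeled MEK5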
* = called active by the depositor; ? = inconclusive; nt = no result shown; + = active, no number; ! = not active in a repeat; [ ] = remark or other dose. An excerpt weighted towards active compounds, which were near 4.1% of everything screened.

SMILES	MEKK3 PB1 HTS	NS3 helicase inh	MEKK2 mut-MEK5	T cruzi inh	FID counter	MEKK2 WT-MEK5	MEKK2wt confirm	MEKK2mut-MEK5	MEKK3 confirm
O=C(C[n+]1ccc(-c2cc(C(=O)Nc3cccc(C(F)(F)F)c3)c3ccccc3n2)cc1)c1cccc([N+](=O)[O-])c1	94.0	-48.7	46.0	19.4	18.0	158.0*	176.0	99.0*	95.0
CCCCN1C(=O)NC(c2ccc(OC)cc2)C(C(=O)OCc2ccccc2)=C1C (stereo not drawn)	99.0	-19.8	-7.0	34.2	-35.8	87.0	nt	nt	nt
CCc1ccc(OCCOCCN2CCN(C)CC2)cc1	109.0	13.4	3.0	43.6	15.4	115.0	nt	nt	nt
CC(=O)c1cccc(OCC(O)CNCC2COc3ccccc3O2)c1 (stereo not drawn)	85.0	2.5	-20.0	52.9	12.9	90.0	nt	nt	nt
COc1ccccc1NC(=O)N1CCCC1C(=O)NCc1ccccc1Cl (stereo not drawn)	106.0	0.3	9.0	2.1	-10.6	109.0	nt	nt	nt
Cc1cc(NC(=O)CCC(=O)N(Cc2cccs2)C(C)(C)C(=O)NC2CCCCC2)no1	103.0	0.1	0.0	-18.7	-46.4	105.0	nt	nt	nt
O=C(Nc1ccc(Cl)cc1)NC1CCCCC1	1.0*[inhibitor]	1.9	-9.0	10.7	-3.8	-1.0*[inhibitor]	64.0	-9.0	95.0
N#Cc1cccc(C(=O)OCC(=O)c2ccc3c(c2)NC(=O)CO3)c1	nt	nt	nt	1.1	nt	nt	nt	nt	nt
Clc1ccc(OCCCN2CCCCC2)c(Br)c1	84.0	-0.3	-1.0	45.9	18.2	107.0	nt	nt	nt
Cc1ccccc1OCCCC(=O)Nc1ccc(Br)cc1	0.0*[inhibitor]	-8.7	-21.0	-24.1	-1.7	0.0*[inhibitor]	112.0	8.0	109.0
OCCN1CCN(c2nc(-c3ccccc3O)nc3ccccc23)CC1	107.0	-34.4	15.0	21.9	26.1	120.0	nt	nt	nt
Cc1cnn(C(=O)c2cc(-c3ccccn3)nc3ccc(Cl)cc23)c1	101.0	8.1	0.0	3.2	-4.2	97.0	nt	nt	nt
COc1cccc(CN2CCN(Cc3ccc(O)cc3)CC2CCO)c1 (stereo not drawn)	46.0*[inhibitor]	0.9	-18.0	-12.7	13.5	65.0	113.0	16.0	111.0
C[C@H](NC(=O)N1CCn2c1nc1ccccc12)C(=O)N1CCCCC1	102.0	11.1	3.0	-5.6	-24.7	103.0	nt	nt	nt
Cc1cc(C)cc(NC(=O)CCC(=O)Nc2nnc(C(C)C)s2)c1	97.0	-7.2	-5.0	-15.6	-41.7	96.0	nt	nt	nt
OCCCCNCc1ccc(OCc2ccc(Cl)cc2Cl)cc1	110.0	-90.0	34.0*	60.0*	29.5	169.0*	163.0	75.0*	108.0
COc1ccc(/C=C2\Sc3ccc(C(=O)N4CCc5ccccc5C4)cc3N(C)C2=O)cc1	130.0*	-8.5	0.0	11.4	-13.4	102.0	94.0	-7.0	93.0
CC(=O)c1c(C)[nH]c(C(=O)COC(=O)CCSc2ccccc2)c1C	155.0*	-2.5	1.0	-10.1	-15.8	113.0	94.0	-6.0	102.0
COc1cc(NC(=O)c2cc(C)nc3ccccc23)cc(OC)c1	129.0*	-24.8	7.0	-2.9	-6.9	117.0	96.0	-4.0	98.0
CCOC(=O)c1ccc2c(c1)nc(SCC(=O)c1cc3ccccc3o1)n2CC	73.0*[inhibitor]	3.5	-51.0	-2.6	-11.5	55.0*[inhibitor]	98.0	-3.0	100.0
COc1ccccc1N1CCN(CC(O)COc2cccc3ccccc23)CC1 (stereo not drawn)	75.0*![inhibitor]	-58.6	1.0	8.7	5.1	95.0	119.0	14.0	106.0
COc1ccc(C(=O)CSc2nnc(NC(=O)C3CC(=O)N(c4ccccc4)C3)s2)cc1 (stereo not drawn)	136.0*	0.9	1.0	6.1	-1.7	105.0	104.0	9.0	104.0
CCN(CC)c1ccc(NC(=O)c2ccccc2OCC(=O)OC)cc1	102.0	2.1	2.0	-6.4	0.6	95.0	nt	nt	nt
CC1(C)Cc2c(C#N)c(N)sc(=S)c2CS1	85.0	17.8	-21.0	6.3	4.1	56.0*[inhibitor]	79.0	-10.0	97.0
CCc1ccccc1NC(=S)N(Cc1cccnc1)Cc1ccco1	70.0	14.3	-3.0	?	-0.9	63.0	nt	nt	nt
SMILES	MEKK3 PB1 HTS	NS3 helicase inh	MEKK2 mut-MEK5	T cruzi inh	FID counter	MEKK2 WT-MEK5	MEKK2wt confirm	MEKK2mut-MEK5	MEKK3 confirm
CC(=O)C1=C(O)C(=O)N(Cc2ccco2)C1c1cccc(F)c1 (stereo not drawn)	129.0*	-1.0	0.0	-2.1	-3.6	113.0	97.0	-7.0	96.0
CCN(CC)c1ccc(NC(=O)CN2CCN(CC(=O)Nc3ccccc3F)CC2)cc1	122.0*	-5.3	13.0	-13.0	-4.0	124.0	104.0	2.0	97.0
O=C(CSc1ccccc1C(=O)NCc1ccccc1)NC12CC3CC(CC(C3)C1)C2	134.0*	6.8	0.0	4.0	-19.3	100.0	99.0	0.0	102.0
COc1ccccc1CNC(=O)CSc1nnc2c(Cl)cc(C(F)(F)F)cn12	137.0*	1.7	1.0	2.3	-9.3	109.0	109.0	5.0	109.0
COCCn1nnnc1CN(Cc1cccnc1)Cc1cc2cc(OC)ccc2[nH]c1=O	102.0	4.1	2.0	-16.1	-2.5	103.0	nt	nt	nt
Cc1[nH]c2ccccc2c1C(=O)CN1CCN(C/C=C/c2ccccc2)CC1	102.0	-50.1	5.0	31.8	22.5	120.0	nt	nt	nt
CC1CCCN(CCOCCSc2ccccc2)C1 (stereo not drawn)	133.0*	-3.0	0.0	59.9*	7.3	103.0	101.0	-11.0	95.0

Screens deposited in PubChem BioAssay by several laboratories.
